Laboratory results from ChEMBL document CHEMBL1828500, “Synthesis and biological evaluation of dihydroindeno and indeno [1,2-e] [1,2,4]triazolo [3,4-b] [1,3,4]thiadiazines as antimicrobial agents” (2011).
Values after ≈ are worked out from the molar mass of the structure shown. Active and inactive are the calls of the source. No cut-off for these calls is given here.

tested on: Staphylococcus aureus; test: Antibacterial activity against Staphylococcus aureus MTCC 96 at 2 mg/ml after 24 hrs by agar well diffusion method; type: functional; settings: MTCC 96, 24 h, read-out: DIZ
Summary of the method: (§1)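 Cultures adjusted to 0.5 McFarland and left 15 min on agar for adsorption. 8 mm wells bored and loaded with compound at 2.0 mg/mL in DMSO. Incubated 37 °C for 24 h. Growth-inhibition zone diameter (mm) read with a zone scale and reported as the average. DMSO served as negative control and ciprofloxacin as positive control.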

SMILES	zone of inhibition at 2000 µg/mL [mm]
CCCc1nnc2sc3cc4ccccc4c-3nn12	25.6
Cc1cccc2c3nn4c(-c5ccccc5)nnc4sc-3cc12	18.6
CCc1nnc2n1N=C1c3cccc(C)c3CC1S2 (configuration not stated)	26.6
Cc1cccc2c3nn4c(C(C)C)nnc4sc-3cc12	17.6
Cc1cccc2c3nn4cnnc4sc-3cc12	25.3
c1ccc2c(c1)CC1Sc3nncn3N=C21 (configuration not stated)	15.3
CCc1nnc2sc3cc4c(C)cccc4c-3nn12	21.6
c1ccc(-c2nnc3n2N=C2c4ccccc4CC2S3)cc1 (configuration not stated)	20.6
Cc1cccc2c3nn4c(C)nnc4sc-3cc12	20.3
CCCc1nnc2n1N=C1c3ccccc3CC1S2 (configuration not stated)	27.3
c1ccc(-c2nnc3sc4cc5ccccc5c-4nn23)cc1	14.6

tested on: Bacillus subtilis; test: Antibacterial activity against Bacillus subtilis MTCC 121 at 2 mg/ml after 24 hrs by agar well diffusion method; type: functional; settings: MTCC 121, 24 h, read-out: DIZ; summary of the method: as §1

SMILES	zone of inhibition at 2000 µg/mL [mm]
CCCc1nnc2sc3cc4ccccc4c-3nn12	24.3
Cc1cccc2c3nn4c(-c5ccccc5)nnc4sc-3cc12	22.6
CCc1nnc2n1N=C1c3cccc(C)c3CC1S2 (configuration not stated)	28
Cc1cccc2c3nn4c(C(C)C)nnc4sc-3cc12	19.3
Cc1cccc2c3nn4cnnc4sc-3cc12	28.6
c1ccc2c(c1)CC1Sc3nncn3N=C21 (configuration not stated)	17.6
CCc1nnc2sc3cc4c(C)cccc4c-3nn12	23
c1ccc(-c2nnc3n2N=C2c4ccccc4CC2S3)cc1 (configuration not stated)	16.3
Cc1cccc2c3nn4c(C)nnc4sc-3cc12	18.6
CCCc1nnc2n1N=C1c3ccccc3CC1S2 (configuration not stated)	25
c1ccc(-c2nnc3sc4cc5ccccc5c-4nn23)cc1	15

tested on: Escherichia coli; test: Antibacterial activity against Escherichia coli MTCC 1652 at 2 mg/ml after 24 hrs by agar well diffusion method; type: functional; settings: not given; summary of the method: as §1

SMILES	diameter of the inhibition zone (DIZ)
c1ccc2c(c1)CC1Sc3nncn3N=C21 (configuration not stated)	inactive
c1ccc(-c2nnc3sc4cc5ccccc5c-4nn23)cc1	inactive

same assay, conditions: MTCC 1652, 24 h, read-out: DIZ

SMILES	zone of inhibition at 2000 µg/mL [mm]
CCCc1nnc2sc3cc4ccccc4c-3nn12	18.6
Cc1cccc2c3nn4c(-c5ccccc5)nnc4sc-3cc12	15.6
CCc1nnc2n1N=C1c3cccc(C)c3CC1S2 (configuration not stated)	21
Cc1cccc2c3nn4c(C(C)C)nnc4sc-3cc12	15
Cc1cccc2c3nn4cnnc4sc-3cc12	20.6
CCc1nnc2sc3cc4c(C)cccc4c-3nn12	19.3
c1ccc(-c2nnc3n2N=C2c4ccccc4CC2S3)cc1 (configuration not stated)	18.3
Cc1cccc2c3nn4c(C)nnc4sc-3cc12	18.6
CCCc1nnc2n1N=C1c3ccccc3CC1S2 (configuration not stated)	19.3

tested on: Pseudomonas aeruginosa; test: Antibacterial activity against Pseudomonas aeruginosa MTCC 741 at 2 mg/ml after 24 hrs by agar well diffusion method; type: functional; settings: not given; summary of the method: as §1

SMILES	diameter of the inhibition zone (DIZ)
c1ccc2c(c1)CC1Sc3nncn3N=C21 (configuration not stated)	inactive
c1ccc(-c2nnc3sc4cc5ccccc5c-4nn23)cc1	inactive

same assay, conditions: MTCC 741, 24 h, read-out: DIZ

SMILES	zone of inhibition at 2000 µg/mL [mm]
CCCc1nnc2sc3cc4ccccc4c-3nn12	16.3
Cc1cccc2c3nn4c(-c5ccccc5)nnc4sc-3cc12	15.3
CCc1nnc2n1N=C1c3cccc(C)c3CC1S2 (configuration not stated)	19.3
Cc1cccc2c3nn4c(C(C)C)nnc4sc-3cc12	14.6
Cc1cccc2c3nn4cnnc4sc-3cc12	18.3
CCc1nnc2sc3cc4c(C)cccc4c-3nn12	17.3
c1ccc(-c2nnc3n2N=C2c4ccccc4CC2S3)cc1 (configuration not stated)	14.6
Cc1cccc2c3nn4c(C)nnc4sc-3cc12	15.6
CCCc1nnc2n1N=C1c3ccccc3CC1S2 (configuration not stated)	18.6

tested on: Staphylococcus aureus; test: Antibacterial activity against Staphylococcus aureus MTCC 96 after 24 hrs by agar well diffusion method; type: functional; settings: MTCC 96, 24 h
Summary of the method: (§2)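 MIC by modified agar well diffusion. Two-fold serial dilutions (DMSO stock diluted in sterile distilled water), range 256 to 0.5, placed in wells in triplicate. Agar was pre-seeded with 100 standardized inoculum at 10⁶ cfu/mL. Incubated aerobically at 37 °C for 24 h. MIC taken as lowest concentration giving a clear zone, i.e. complete growth inhibition.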

MIC [mg/L]	SMILES
16 (≈ 59.6 µM)	CCCc1nnc2sc3cc4ccccc4c-3nn12
64 (≈ 202 µM)	Cc1cccc2c3nn4c(-c5ccccc5)nnc4sc-3cc12
8 (≈ 29.6 µM)	CCc1nnc2n1N=C1c3cccc(C)c3CC1S2 (configuration not stated)
128 (≈ 453 µM)	Cc1cccc2c3nn4c(C(C)C)nnc4sc-3cc12
16 (≈ 66.6 µM)	Cc1cccc2c3nn4cnnc4sc-3cc12
128 (≈ 561 µM)	c1ccc2c(c1)CC1Sc3nncn3N=C21 (configuration not stated)
32 (≈ 119 µM)	CCc1nnc2sc3cc4c(C)cccc4c-3nn12
64 (≈ 210 µM)	c1ccc(-c2nnc3n2N=C2c4ccccc4CC2S3)cc1 (configuration not stated)
64 (≈ 252 µM)	Cc1cccc2c3nn4c(C)nnc4sc-3cc12
8 (≈ 29.6 µM)	CCCc1nnc2n1N=C1c3ccccc3CC1S2 (configuration not stated)
256 (≈ 847 µM)	c1ccc(-c2nnc3sc4cc5ccccc5c-4nn23)cc1

tested on: Bacillus subtilis; test: Antibacterial activity against Bacillus subtilis MTCC 121 after 24 hrs by agar well diffusion method; type: functional; settings: MTCC 121, 24 h; summary of the method: as §2

MIC [mg/L]	SMILES
16 (≈ 59.6 µM)	CCCc1nnc2sc3cc4ccccc4c-3nn12
32 (≈ 101 µM)	Cc1cccc2c3nn4c(-c5ccccc5)nnc4sc-3cc12
4 (≈ 14.8 µM)	CCc1nnc2n1N=C1c3cccc(C)c3CC1S2 (configuration not stated)
64 (≈ 227 µM)	Cc1cccc2c3nn4c(C(C)C)nnc4sc-3cc12
4 (≈ 16.6 µM)	Cc1cccc2c3nn4cnnc4sc-3cc12
128 (≈ 561 µM)	c1ccc2c(c1)CC1Sc3nncn3N=C21 (configuration not stated)
32 (≈ 119 µM)	CCc1nnc2sc3cc4c(C)cccc4c-3nn12
128 (≈ 421 µM)	c1ccc(-c2nnc3n2N=C2c4ccccc4CC2S3)cc1 (configuration not stated)
64 (≈ 252 µM)	Cc1cccc2c3nn4c(C)nnc4sc-3cc12
16 (≈ 59.2 µM)	CCCc1nnc2n1N=C1c3ccccc3CC1S2 (configuration not stated)
256 (≈ 847 µM)	c1ccc(-c2nnc3sc4cc5ccccc5c-4nn23)cc1

tested on: Escherichia coli; test: Antibacterial activity against Escherichia coli MTCC 1652 after 24 hrs by agar well diffusion method; type: functional; settings: MTCC 1652, 24 h; summary of the method: as §2

MIC [mg/L]	SMILES
64 (≈ 238 µM)	CCCc1nnc2sc3cc4ccccc4c-3nn12
128 (≈ 405 µM)	Cc1cccc2c3nn4c(-c5ccccc5)nnc4sc-3cc12
32 (≈ 118 µM)	CCc1nnc2n1N=C1c3cccc(C)c3CC1S2 (configuration not stated)
128 (≈ 453 µM)	Cc1cccc2c3nn4c(C(C)C)nnc4sc-3cc12
64 (≈ 266 µM)	Cc1cccc2c3nn4cnnc4sc-3cc12
64 (≈ 238 µM)	CCc1nnc2sc3cc4c(C)cccc4c-3nn12
64 (≈ 210 µM)	c1ccc(-c2nnc3n2N=C2c4ccccc4CC2S3)cc1 (configuration not stated)
64 (≈ 252 µM)	Cc1cccc2c3nn4c(C)nnc4sc-3cc12
64 (≈ 237 µM)	CCCc1nnc2n1N=C1c3ccccc3CC1S2 (configuration not stated)

tested on: Pseudomonas aeruginosa; test: Antibacterial activity against Pseudomonas aeruginosa MTCC 741 after 24 hrs by agar well diffusion method; type: functional; settings: MTCC 741, 24 h; summary of the method: as §2

MIC [mg/L]	SMILES
128 (≈ 477 µM)	CCCc1nnc2sc3cc4ccccc4c-3nn12
128 (≈ 405 µM)	Cc1cccc2c3nn4c(-c5ccccc5)nnc4sc-3cc12
32 (≈ 118 µM)	CCc1nnc2n1N=C1c3cccc(C)c3CC1S2 (configuration not stated)
256 (≈ 907 µM)	Cc1cccc2c3nn4c(C(C)C)nnc4sc-3cc12
128 (≈ 533 µM)	Cc1cccc2c3nn4cnnc4sc-3cc12
64 (≈ 238 µM)	CCc1nnc2sc3cc4c(C)cccc4c-3nn12
256 (≈ 841 µM)	c1ccc(-c2nnc3n2N=C2c4ccccc4CC2S3)cc1 (configuration not stated)
128 (≈ 503 µM)	Cc1cccc2c3nn4c(C)nnc4sc-3cc12
64 (≈ 237 µM)	CCCc1nnc2n1N=C1c3ccccc3CC1S2 (configuration not stated)

tested on: Aspergillus niger; test: Antifungal activity against Aspergillus niger assessed as inhibition of mycelial growth at 4 mg/ml after 7 days; type: functional; settings: 168 h, read-out: GI
Summary of the method: (§3)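 Poisoned food method. Molds grown on Sabouraud dextrose agar at 25 °C for 7 days to provide inocula. Molten SDA (45 °C) dosed with compound at 4.0 mg/mL in DMSO, then solidified. 8 mm fungal plugs from colony margins placed centrally. Incubated 25 °C for 7 days, in triplicate. % mycelial growth inhibition calculated from colony diameters versus DMSO control. Fluconazole served as positive control.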

SMILES	inhibition of growth at 4000 µg/mL [%]
CCCc1nnc2sc3cc4ccccc4c-3nn12	51.1
Cc1cccc2c3nn4c(-c5ccccc5)nnc4sc-3cc12	55.5
CCc1nnc2n1N=C1c3cccc(C)c3CC1S2 (configuration not stated)	64.4
Cc1cccc2c3nn4c(C(C)C)nnc4sc-3cc12	65.5
Cc1cccc2c3nn4cnnc4sc-3cc12	71.1
c1ccc2c(c1)CC1Sc3nncn3N=C21 (configuration not stated)	51.1
CCc1nnc2sc3cc4c(C)cccc4c-3nn12	65.5
c1ccc(-c2nnc3n2N=C2c4ccccc4CC2S3)cc1 (configuration not stated)	51.1
Cc1cccc2c3nn4c(C)nnc4sc-3cc12	53.3
CCCc1nnc2n1N=C1c3ccccc3CC1S2 (configuration not stated)	55.5
c1ccc(-c2nnc3sc4cc5ccccc5c-4nn23)cc1	45.5

tested on: Aspergillus flavus; test: Antifungal activity against Aspergillus flavus assessed as inhibition of mycelial growth at 4 mg/ml after 7 days; type: functional; settings: 168 h, read-out: GI; summary of the method: as §3

SMILES	inhibition of growth at 4000 µg/mL [%]
CCCc1nnc2sc3cc4ccccc4c-3nn12	48.8
Cc1cccc2c3nn4c(-c5ccccc5)nnc4sc-3cc12	51.1
CCc1nnc2n1N=C1c3cccc(C)c3CC1S2 (configuration not stated)	63.3
Cc1cccc2c3nn4c(C(C)C)nnc4sc-3cc12	61.1
Cc1cccc2c3nn4cnnc4sc-3cc12	68.8
c1ccc2c(c1)CC1Sc3nncn3N=C21 (configuration not stated)	52.5
CCc1nnc2sc3cc4c(C)cccc4c-3nn12	62.5
c1ccc(-c2nnc3n2N=C2c4ccccc4CC2S3)cc1 (configuration not stated)	48.8
Cc1cccc2c3nn4c(C)nnc4sc-3cc12	50
CCCc1nnc2n1N=C1c3ccccc3CC1S2 (configuration not stated)	52.5
c1ccc(-c2nnc3sc4cc5ccccc5c-4nn23)cc1	48.8

tested on: Penicillium sp.; test: Antifungal activity against Penicillium sp. assessed as inhibition of mycelial growth at 4 mg/ml after 7 days; type: functional; settings: 168 h, read-out: GI; summary of the method: as §3

SMILES	inhibition of growth at 4000 µg/mL [%]
CCCc1nnc2sc3cc4ccccc4c-3nn12	47.7
Cc1cccc2c3nn4c(-c5ccccc5)nnc4sc-3cc12	48.8
CCc1nnc2n1N=C1c3cccc(C)c3CC1S2 (configuration not stated)	65.5
Cc1cccc2c3nn4c(C(C)C)nnc4sc-3cc12	63.3
Cc1cccc2c3nn4cnnc4sc-3cc12	66.6
c1ccc2c(c1)CC1Sc3nncn3N=C21 (configuration not stated)	51.1
CCc1nnc2sc3cc4c(C)cccc4c-3nn12	63.3
c1ccc(-c2nnc3n2N=C2c4ccccc4CC2S3)cc1 (configuration not stated)	50
Cc1cccc2c3nn4c(C)nnc4sc-3cc12	51.1
CCCc1nnc2n1N=C1c3ccccc3CC1S2 (configuration not stated)	53.3
c1ccc(-c2nnc3sc4cc5ccccc5c-4nn23)cc1	51.1
